Reference: ChEMBL document CHEMBL4145690, “Rational Design and Structure Validation of a Novel Peptide Inhibitor of the Adenomatous-Polyposis-Coli (APC)-Rho-Guanine-Nucleotide-Exchange-Factor-4 (Asef) Interaction” (J Med Chem, 2018)
*1 amine or outer side, *2 acyl side, *3 side chain or, on linkers, in order; H or OH if unused. Where a SMILES comes first, the peptide text is derived from it. [ ]: non-standard residue; d: D form. The star is where a group is joined. Ala(4-thiazolyl) = N[C@@H](Cc1cscn1)C(=O)O; Leu(4,5-dehydro) = C=C(C)C[C@H](N)C(=O)O; X1 = O=C([C@H](Cc1ccc(Br)s1)N[*:1])[*:2]; Ala(cHept) = N[C@@H](CC1CCCCCC1)C(=O)O; 1Nal = N[C@@H](Cc1cccc2ccccc12)C(=O)O; Gly(octyl) = CCCCCCCC[C@H](N)C(=O)O; Gly(cPent) = N[C@H](C(=O)O)C1CCCC1; tBuAla = CC(C)(C)C[C@H](N)C(=O)O; Met(O) = CS(=O)CC[C@H](N)C(=O)O; 2Thi = N[C@@H](Cc1cccs1)C(=O)O; 3Thi = N[C@@H](Cc1ccsc1)C(=O)O; Chg = N[C@H](C(=O)O)C1CCCCC1; Phg = N[C@H](C(=O)O)c1ccccc1; Tle = CC(C)(C)[C@H](N)C(=O)O; Cbz = O=C(OCc1ccccc1)*

Target: Adenomatous polyposis coli protein (Homo sapiens, UniProt P25054)
Assay: Binding affinity to APC protein (303 to 739 residues) (unknown origin) incubated for 60 mins followed by probe addition and measured after 60 mins by competitive fluorescence polarization assay
Method in brief: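 Peptide in DMSO preincubated with protein 60 min at room temperature with shaking; probe added, then 60 min more. Controls: blank, tracer only, complex only. IC50 from dose-response curves, mean of three independent experiments.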

Adenomatous polyposis coli protein, sequence (P25054 whole entry, the tested form may be a part): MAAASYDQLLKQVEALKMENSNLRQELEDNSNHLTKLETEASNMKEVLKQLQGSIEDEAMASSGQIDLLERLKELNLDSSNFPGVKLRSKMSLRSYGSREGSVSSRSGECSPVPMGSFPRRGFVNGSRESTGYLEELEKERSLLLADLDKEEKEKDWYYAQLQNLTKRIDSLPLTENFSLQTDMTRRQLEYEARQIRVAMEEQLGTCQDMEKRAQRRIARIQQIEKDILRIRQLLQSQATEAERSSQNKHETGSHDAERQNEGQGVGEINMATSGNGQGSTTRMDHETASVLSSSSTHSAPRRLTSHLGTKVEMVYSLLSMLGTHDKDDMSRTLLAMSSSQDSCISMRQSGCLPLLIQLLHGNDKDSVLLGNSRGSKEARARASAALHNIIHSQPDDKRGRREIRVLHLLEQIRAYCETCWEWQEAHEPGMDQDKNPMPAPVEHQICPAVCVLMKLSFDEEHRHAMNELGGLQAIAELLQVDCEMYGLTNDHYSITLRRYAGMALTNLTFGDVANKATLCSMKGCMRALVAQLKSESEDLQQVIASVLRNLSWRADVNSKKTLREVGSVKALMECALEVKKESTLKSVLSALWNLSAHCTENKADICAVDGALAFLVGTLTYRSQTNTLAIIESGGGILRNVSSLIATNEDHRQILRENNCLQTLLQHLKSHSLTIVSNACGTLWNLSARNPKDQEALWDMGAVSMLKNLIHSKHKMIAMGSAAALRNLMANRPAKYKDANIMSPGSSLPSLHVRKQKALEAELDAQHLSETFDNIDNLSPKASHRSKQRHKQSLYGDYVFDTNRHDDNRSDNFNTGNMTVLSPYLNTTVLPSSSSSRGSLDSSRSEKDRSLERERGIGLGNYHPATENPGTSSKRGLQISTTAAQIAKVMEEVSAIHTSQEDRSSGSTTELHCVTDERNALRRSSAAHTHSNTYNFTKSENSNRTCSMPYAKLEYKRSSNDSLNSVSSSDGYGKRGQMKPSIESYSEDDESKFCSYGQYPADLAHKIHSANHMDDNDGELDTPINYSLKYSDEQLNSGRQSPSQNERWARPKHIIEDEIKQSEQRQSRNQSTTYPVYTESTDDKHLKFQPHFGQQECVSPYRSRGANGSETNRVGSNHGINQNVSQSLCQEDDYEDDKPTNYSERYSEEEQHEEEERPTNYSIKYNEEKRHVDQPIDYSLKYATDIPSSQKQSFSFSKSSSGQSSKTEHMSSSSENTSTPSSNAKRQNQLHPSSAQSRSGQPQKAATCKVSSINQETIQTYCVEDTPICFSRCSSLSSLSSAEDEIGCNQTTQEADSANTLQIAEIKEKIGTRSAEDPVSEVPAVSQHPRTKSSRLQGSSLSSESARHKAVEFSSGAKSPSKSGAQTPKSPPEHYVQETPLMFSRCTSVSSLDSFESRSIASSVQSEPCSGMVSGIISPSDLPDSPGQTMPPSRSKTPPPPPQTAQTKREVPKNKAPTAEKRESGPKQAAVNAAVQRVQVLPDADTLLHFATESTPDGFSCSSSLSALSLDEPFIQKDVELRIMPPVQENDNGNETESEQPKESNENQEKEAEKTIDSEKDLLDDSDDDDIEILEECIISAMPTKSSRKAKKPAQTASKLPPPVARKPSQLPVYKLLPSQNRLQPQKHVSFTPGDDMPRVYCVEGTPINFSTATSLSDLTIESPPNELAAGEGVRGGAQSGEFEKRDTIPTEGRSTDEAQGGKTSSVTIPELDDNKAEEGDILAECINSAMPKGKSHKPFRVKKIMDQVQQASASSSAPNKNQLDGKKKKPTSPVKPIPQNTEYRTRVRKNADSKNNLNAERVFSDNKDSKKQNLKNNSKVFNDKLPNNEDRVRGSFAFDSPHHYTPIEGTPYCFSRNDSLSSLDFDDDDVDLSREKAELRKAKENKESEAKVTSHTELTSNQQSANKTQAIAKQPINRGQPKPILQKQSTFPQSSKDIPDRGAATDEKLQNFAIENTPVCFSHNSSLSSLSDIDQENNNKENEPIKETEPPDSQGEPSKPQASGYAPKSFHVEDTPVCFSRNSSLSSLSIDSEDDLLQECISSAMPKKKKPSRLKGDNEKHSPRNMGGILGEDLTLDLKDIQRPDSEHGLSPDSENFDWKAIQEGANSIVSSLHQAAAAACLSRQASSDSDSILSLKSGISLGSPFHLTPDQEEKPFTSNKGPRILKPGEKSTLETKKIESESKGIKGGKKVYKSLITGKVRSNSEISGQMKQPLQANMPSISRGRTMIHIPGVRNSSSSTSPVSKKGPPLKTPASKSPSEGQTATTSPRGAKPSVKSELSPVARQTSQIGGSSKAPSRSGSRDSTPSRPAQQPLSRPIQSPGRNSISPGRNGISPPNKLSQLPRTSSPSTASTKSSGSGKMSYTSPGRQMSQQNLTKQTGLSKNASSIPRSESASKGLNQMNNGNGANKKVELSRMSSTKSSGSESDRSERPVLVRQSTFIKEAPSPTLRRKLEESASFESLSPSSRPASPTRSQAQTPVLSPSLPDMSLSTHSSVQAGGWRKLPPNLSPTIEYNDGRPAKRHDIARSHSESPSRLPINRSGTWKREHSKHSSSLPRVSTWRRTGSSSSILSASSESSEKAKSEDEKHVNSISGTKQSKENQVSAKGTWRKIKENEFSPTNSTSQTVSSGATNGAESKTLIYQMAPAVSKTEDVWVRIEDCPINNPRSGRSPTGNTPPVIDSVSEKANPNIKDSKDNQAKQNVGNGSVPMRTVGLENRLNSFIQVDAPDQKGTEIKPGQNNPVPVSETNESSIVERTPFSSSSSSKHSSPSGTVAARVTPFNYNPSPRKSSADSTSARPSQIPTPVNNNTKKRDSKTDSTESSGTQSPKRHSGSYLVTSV

SMILES | IC50 [µM]
C[C@H](NC(=O)OCc1ccccc1)C(=O)NCC(=O)N[C@@H](CCC(=O)O)C(=O)N[C@@H](CO)C(=O)N[C@H](C(=O)N[C@@H](Cc1ccc(O)cc1)C(=O)N[C@@H](CCC(=O)O)C(N)=O)C1CCCCC1 (Cbz-AGES[Chg]YE-NH2) | 2.95
C=C(C)C[C@H](NC(=O)[C@H](CO)NC(=O)[C@H](CCC(=O)O)NC(=O)CNC(=O)[C@H](C)NC(=O)OCc1ccccc1)C(=O)N[C@@H](Cc1ccc(O)cc1)C(=O)N[C@@H](CCC(=O)O)C(N)=O (Cbz-AGES[Leu(4,5-dehydro)]YE-NH2) | 3.64
C[C@H](NC(=O)OCc1ccccc1)C(=O)NCC(=O)N[C@@H](CCC(=O)O)C(=O)N[C@@H](CO)C(=O)N[C@@H](Cc1ccc(Br)s1)C(=O)N[C@@H](Cc1ccc(O)cc1)C(=O)N[C@@H](CCC(=O)O)C(N)=O (Cbz-AGES[X1]YE-NH2) | 5
C[C@H](NC(=O)OCc1ccccc1)C(=O)NCC(=O)N[C@@H](CCC(=O)O)C(=O)N[C@@H](CO)C(=O)N[C@H](C(=O)N[C@@H](Cc1ccc(O)cc1)C(=O)N[C@@H](CCC(=O)O)C(N)=O)c1ccccc1 (Cbz-AGES[Phg]YE-NH2) | 4.29
C[C@H](NC(=O)OCc1ccccc1)C(=O)NCC(=O)N[C@@H](CCC(=O)O)C(=O)N[C@@H](CO)C(=O)N[C@@H](Cc1cccs1)C(=O)N[C@@H](Cc1ccc(O)cc1)C(=O)N[C@@H](CCC(=O)O)C(N)=O (Cbz-AGES[2Thi]YE-NH2) | 4.01
C[C@H](NC(=O)OCc1ccccc1)C(=O)NCC(=O)N[C@@H](CCC(=O)O)C(=O)N[C@@H](CO)C(=O)N[C@@H](CC[S+](C)[O-])C(=O)N[C@@H](Cc1ccc(O)cc1)C(=O)N[C@@H](CCC(=O)O)C(N)=O (stereo partly drawn) (Cbz-AGES[Met(O)]YE-NH2) | 13.9
C[C@H](NC(=O)OCc1ccccc1)C(=O)NCC(=O)N[C@@H](CCC(=O)O)C(=O)N[C@@H](CO)C(=O)N[C@@H](Cc1c[nH]cn1)C(=O)N[C@@H](Cc1ccc(O)cc1)C(=O)N[C@@H](CCC(=O)O)C(N)=O (Cbz-AGESHYE-NH2) | 50.6
C[C@H](NC(=O)OCc1ccccc1)C(=O)NCC(=O)N[C@@H](CCC(=O)O)C(=O)N[C@@H](CO)C(=O)N[C@@H](Cc1cccc2ccccc12)C(=O)N[C@@H](Cc1ccc(O)cc1)C(=O)N[C@@H](CCC(=O)O)C(N)=O (Cbz-AGES[1Nal]YE-NH2) | 10.1
CCCCCCCC[C@H](NC(=O)[C@H](CO)NC(=O)[C@H](CCC(=O)O)NC(=O)CNC(=O)[C@H](C)NC(=O)OCc1ccccc1)C(=O)N[C@@H](Cc1ccc(O)cc1)C(=O)N[C@@H](CCC(=O)O)C(N)=O (Cbz-AGES[Gly(octyl)]YE-NH2) | 3.02
CC(C)C[C@H](NC(=O)[C@@H](NC(=O)[C@H](CCC(=O)O)NC(=O)CNC(=O)[C@H](C)NC(=O)OCc1ccccc1)[C@H](C)O)C(=O)N[C@@H](Cc1ccc(O)cc1)C(=O)N[C@@H](CCC(=O)O)C(N)=O | 2.01
CC(C)C[C@H](NC(=O)[C@H](Cc1ccc(O)cc1)NC(=O)[C@H](CCC(=O)O)NC(=O)CNC(=O)[C@H](C)NC(=O)OCc1ccccc1)C(=O)N[C@@H](Cc1ccc(O)cc1)C(=O)N[C@@H](CCC(=O)O)C(N)=O (Cbz-AGEYLYE-NH2) | 5.46
C[C@H](NC(=O)OCc1ccccc1)C(=O)NCC(=O)N[C@@H](CCC(=O)O)C(=O)N[C@@H](CO)C(=O)N[C@@H](CC1CCCCCC1)C(=O)N[C@@H](Cc1ccc(O)cc1)C(=O)N[C@@H](CCC(=O)O)C(N)=O (Cbz-AGES[Ala(cHept)]YE-NH2) | 1.94
C[C@H](NC(=O)OCc1ccccc1)C(=O)NCC(=O)N[C@@H](CCC(=O)O)C(=O)N[C@@H](CO)C(=O)N[C@@H](Cc1ccccc1)C(=O)N[C@@H](Cc1ccc(O)cc1)C(=O)N[C@@H](CCC(=O)O)C(N)=O (Cbz-AGESFYE-NH2) | 4.36
C[C@H](NC(=O)OCc1ccccc1)C(=O)NCC(=O)N[C@@H](CCC(=O)O)C(=O)N[C@@H](CO)C(=O)N[C@H](C(=O)N[C@@H](Cc1ccc(O)cc1)C(=O)N[C@@H](CCC(=O)O)C(N)=O)C1CCCC1 (Cbz-AGES[Gly(cPent)]YE-NH2) | 4.07
C[C@H](NC(=O)OCc1ccccc1)C(=O)NCC(=O)N[C@@H](CCC(=O)O)C(=O)N[C@@H](CO)C(=O)N[C@@H](Cc1ccsc1)C(=O)N[C@@H](Cc1ccc(O)cc1)C(=O)N[C@@H](CCC(=O)O)C(N)=O (Cbz-AGES[3Thi]YE-NH2) | 6.86
C[C@H](NC(=O)OCc1ccccc1)C(=O)NCC(=O)N[C@@H](CCC(=O)O)C(=O)N[C@@H](CO)C(=O)N[C@H](C(=O)N[C@@H](Cc1ccc(O)cc1)C(=O)N[C@@H](CCC(=O)O)C(N)=O)C(C)(C)C (Cbz-AGES[Tle]YE-NH2) | 31.5
C[C@H](NC(=O)OCc1ccccc1)C(=O)NCC(=O)N[C@@H](CCC(=O)O)C(=O)N[C@@H](CO)C(=O)N[C@@H](CC(C)(C)C)C(=O)N[C@@H](Cc1ccc(O)cc1)C(=O)N[C@@H](CCC(=O)O)C(N)=O (Cbz-AGES[tBuAla]YE-NH2) | 1.78
C[C@H](NC(=O)OCc1ccccc1)C(=O)NCC(=O)N[C@@H](CCC(=O)O)C(=O)N[C@@H](CO)C(=O)N[C@@H](Cc1cscn1)C(=O)N[C@@H](Cc1ccc(O)cc1)C(=O)N[C@@H](CCC(=O)O)C(N)=O (Cbz-AGES[Ala(4-thiazolyl)]YE-NH2) | 16.4
